Experimental data from ChEMBL document CHEMBL1156630, “Investigations on the 4-quinolone-3-carboxylic acid motif. 2. Synthesis and structure-activity relationship of potent and selective cannabinoid-2 receptor agonists endowed with analgesic activity in vivo” (J Med Chem, 2008).
Activity calls are given as the source filed them. The rule behind the calls is not given here.

Experiments:
Cannabinoid receptor 2 = Cannabinoid receptor 2 (Homo sapiens, UniProt P34972); test: Displacement of [3H]CP-55940 from human CB2 receptor expressed in HEK293 cells; type: cell-based
Cannabinoid receptor 2, sequence (P34972 whole entry): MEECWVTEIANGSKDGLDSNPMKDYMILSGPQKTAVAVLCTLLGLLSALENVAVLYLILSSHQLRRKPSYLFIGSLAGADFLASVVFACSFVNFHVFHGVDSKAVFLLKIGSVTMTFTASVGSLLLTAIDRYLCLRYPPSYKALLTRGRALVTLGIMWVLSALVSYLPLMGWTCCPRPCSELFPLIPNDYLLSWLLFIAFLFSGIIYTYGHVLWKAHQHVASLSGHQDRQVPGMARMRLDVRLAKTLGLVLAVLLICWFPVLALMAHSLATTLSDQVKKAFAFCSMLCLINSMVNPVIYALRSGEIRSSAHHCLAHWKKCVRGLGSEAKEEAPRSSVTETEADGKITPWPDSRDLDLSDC

Cannabinoid receptor 1 = Cannabinoid receptor 1 (Homo sapiens, UniProt P21554); test: biochemical; type: cell-based, HEK293
Cannabinoid receptor 1, sequence (P21554 whole entry): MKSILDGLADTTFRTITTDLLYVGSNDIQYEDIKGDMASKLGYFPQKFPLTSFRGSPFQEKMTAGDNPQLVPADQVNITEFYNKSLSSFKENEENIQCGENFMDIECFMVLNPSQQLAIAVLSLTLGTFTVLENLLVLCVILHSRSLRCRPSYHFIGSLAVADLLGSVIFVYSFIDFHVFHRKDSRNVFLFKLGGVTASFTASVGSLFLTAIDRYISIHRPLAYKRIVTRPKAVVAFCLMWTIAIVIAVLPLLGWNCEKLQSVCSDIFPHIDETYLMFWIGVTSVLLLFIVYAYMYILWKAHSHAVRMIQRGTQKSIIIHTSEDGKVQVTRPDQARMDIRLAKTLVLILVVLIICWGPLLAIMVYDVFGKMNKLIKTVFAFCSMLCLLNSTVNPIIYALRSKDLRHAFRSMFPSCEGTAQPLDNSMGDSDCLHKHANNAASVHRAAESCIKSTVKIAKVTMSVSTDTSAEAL

Homo sapiens = organism: Homo sapiens; test: Selectivity for human CB2 receptor over human CB1 receptor
Summary of the method: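 Ratio Ki(CB1)/Ki(CB2) from radioligand displacement on HEK-cell membranes expressing human CB1 or CB2. Ki derived from IC50 via Cheng-Prusoff. Final DMSO below 0.1%.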

Mus musculus [1] = test: Analgesic activity in mouse assessed as inhibition of formalin-induced nociceptive response at 3 mg/kg, ip; type: functional, organism-based; design: dose 3 mg/kg
Summary of the method: (§1)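 Mice, 8-10 per group, randomly assigned; 1.25% formalin into dorsal hind paw. Drug given ip in 10% DMSO/0.9% NaCl 15 min before formalin; AM630 3 mg/kg ip given 5 min before compound. Licking, lifting, flinching, shaking and favoring timed in 5-min bins over 60 min; second phase 15-60 min. Two-way ANOVA with Bonferroni.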

Mus musculus [2] = test: Analgesic activity in mouse assessed as inhibition of formalin-induced nociceptive response at 3 mg/kg, ip in presence of AM630; type: functional, organism-based; design: dose 3 mg/kg; summary of the method: as §1

In the case of `CCCCCn1cc(C(=O)NC23CC4CC(CC(C4)C2)C3)c(=O)c2ccc(S(=O)(=O)c3ccccc3)cc21`, the Ki (Cannabinoid receptor 2) is reported as 0.9 nM and the Ki (Cannabinoid receptor 1) is reported as 6.1 nM.
`C=CCCn1cc(C(=O)NC23CC4CC(CC(C4)C2)C3)c(=O)c2cc(Br)ccc21` was tested, and the Ki (Cannabinoid receptor 2) was 23.8 nM, the Ki (Cannabinoid receptor 1) was 2680 nM and the Ratio Ki (Homo sapiens) was 113.
`CCCCCn1cc(C(=O)NC23CC4CC(CC(C4)C2)C3)c(=O)c2ccc(F)cc21` was tested, and the Ki (Cannabinoid receptor 2) was 0.8 nM, the Ki (Cannabinoid receptor 1) was 30.5 nM and the Ratio Ki (Homo sapiens) was 38.1.
Molecule `CCCCCn1cc(C(=O)NC23CC4CC(CC(C4)C2)C3)c(=O)c2ccc([S+]([O-])c3ccccc3)cc21` (stereo unspecified) has a Ki (Cannabinoid receptor 2) of 3.5 nM, a Ki (Cannabinoid receptor 1) of 28 nM and a Ratio Ki (Homo sapiens) of 8.
With `CCCCCn1cc(C(=O)N[C@H](C)c2ccccc2)c(=O)c2ccc(F)cc21` the Ki (Cannabinoid receptor 2) was 10.7 nM, the Ki (Cannabinoid receptor 1) was 14.3 nM and the Ratio Ki (Homo sapiens) was 1.3.
In the case of `CCCCCn1cc(C(=O)NC23CC4CC(CC(C4)C2)C3)c(=O)c2cc(Sc3ccccc3)ccc21`, the Ki (Cannabinoid receptor 2) is reported as 3.4 nM, the Ki (Cannabinoid receptor 1) is reported as 640 nM and the Ratio Ki (Homo sapiens) is reported as 189.
With `CCCCCn1cc(C(=O)NC23CC4CC(CC(C4)C2)C3)c(=O)c2cc(Br)ccc21` the Ki (Cannabinoid receptor 2) was 14.3 nM, the Ki (Cannabinoid receptor 1) was 996 nM and the Ratio Ki (Homo sapiens) was 69.4.
For `CCCCCn1cc(C(=O)N[C@H](C)c2ccccc2)c(=O)c2ccc(N3CCCC3)cc21`, the Ki (Cannabinoid receptor 2) was 17.1 nM, the Ki (Cannabinoid receptor 1) was 160 nM and the Ratio Ki (Homo sapiens) was 9.4.
With `CCCCCn1cc(C(=O)NC23CC4CC(CC(C4)C2)C3)c(=O)c2cc(Oc3ccc(F)c(Cl)c3)ccc21` the Ki (Cannabinoid receptor 2) was 16.1 nM, the Ki (Cannabinoid receptor 1) was 739 nM and the Ratio Ki (Homo sapiens) was 46.
`CCCCCn1cc(C(=O)NC23CC4CC(CC(C4)C2)C3)c(=O)c2cc(F)c(-n3cccc3)cc21` was tested, and the Ki (Cannabinoid receptor 2) was 3.6 nM, the Ki (Cannabinoid receptor 1) was 140 nM and the Ratio Ki (Homo sapiens) was 38.8.
Molecule `C=CCn1cc(C(=O)NC23CC4CC(CC(C4)C2)C3)c(=O)c2c(OC)ccc(OC)c21` has a Ki (Cannabinoid receptor 2) of 9.2 nM, a Ki (Cannabinoid receptor 1) greater than 10000 nM and a Ratio Ki (Homo sapiens) greater than 1090.
`CCCCCn1cc(C(=O)NC23CC4CC(CC(C4)C2)C3)c(=O)c2c(OC)ccc(OC)c21` gave a Ki (Cannabinoid receptor 2) of 52.6 nM, a Ki (Cannabinoid receptor 1) of 2100 nM and a Ratio Ki (Homo sapiens) of 39.9.
With `CCCCCn1cc(C(=O)NC23CC4CC(CC(C4)C2)C3)c(=O)c2cc(C(C)C)ccc21` the Activity (Mus musculus [1]) was “Active” and the Activity (Mus musculus [2]) was “inactive”.
With `CCCCCn1cc(C(=O)NC23CC4CC(CC(C4)C2)C3)c(=O)c2cc(-c3ccccc3)ccc21` the Ki (Cannabinoid receptor 2) was 3.8 nM, the Ki (Cannabinoid receptor 1) was greater than 10000 nM and the Ratio Ki (Homo sapiens) was greater than 2670.
Work on `CCCCCn1cc(C(=O)NC23CC4CC(CC(C4)C2)C3)c(=O)c2ccc(Cl)c(C)c21` yielded a Ki (Cannabinoid receptor 2) of 25.5 nM, a Ki (Cannabinoid receptor 1) greater than 10000 nM and a Ratio Ki (Homo sapiens) greater than 393.
Molecule `CCCCCn1cc(C(=O)NC23CC4CC(CC(C4)C2)C3)c(=O)c2cc(/C=C/c3ccc(OC)cc3)ccc21` has a Ki (Cannabinoid receptor 2) of 55.9 nM, a Ki (Cannabinoid receptor 1) of 2630 nM and a Ratio Ki (Homo sapiens) of 47.
`C=CCCCn1cc(C(=O)NC23CC4CC(CC(C4)C2)C3)c(=O)c2cc(Br)ccc21` was tested, and the Ki (Cannabinoid receptor 2) was 9.4 nM, the Ki (Cannabinoid receptor 1) was 696 nM and the Ratio Ki (Homo sapiens) was 74.4.
`CCCCCn1cc(C(=O)NC23CC4CC(CC(C4)C2)C3)c(=O)c2ccccc21` gave a Ki (Cannabinoid receptor 2) of 4.7 nM, a Ki (Cannabinoid receptor 1) of 42.1 nM and a Ratio Ki (Homo sapiens) of 9.
With `CCCCCn1cc(C(=O)NC23CC4CC(CC(C4)C2)C3)c(=O)c2ccc(Sc3ccccc3)cc21` the Ki (Cannabinoid receptor 2) was 1.6 nM, the Ki (Cannabinoid receptor 1) was 5.3 nM and the Ratio Ki (Homo sapiens) was 3.3.
For `CCCCCn1cc(C(=O)N[C@H](C)c2ccccc2)c(=O)c2ccc(OCC)cc21`, the Ki (Cannabinoid receptor 2) was 24.2 nM, the Ki (Cannabinoid receptor 1) was 29.7 nM and the Ratio Ki (Homo sapiens) was 1.2.
With `CCCCCn1cc(C(=O)NC23CC4CC(CC(C4)C2)C3)c(=O)c2cc(C(F)(F)F)ccc21` the Ki (Cannabinoid receptor 2) was 11.6 nM, the Ki (Cannabinoid receptor 1) was 2520 nM and the Ratio Ki (Homo sapiens) was 217.
